EBV gp42 block: blocks Epstein-Barr virus glycoprotein 42 binding; inhibition, % (tested at 21.74 µM); Fluorescence polarization binding assay, mP read-out; Q1HVG2; hit rate 0.42% among 220,000; in the data active means inhibition above about 50%
Target sequence (Q1HVG2 whole entry, looked up): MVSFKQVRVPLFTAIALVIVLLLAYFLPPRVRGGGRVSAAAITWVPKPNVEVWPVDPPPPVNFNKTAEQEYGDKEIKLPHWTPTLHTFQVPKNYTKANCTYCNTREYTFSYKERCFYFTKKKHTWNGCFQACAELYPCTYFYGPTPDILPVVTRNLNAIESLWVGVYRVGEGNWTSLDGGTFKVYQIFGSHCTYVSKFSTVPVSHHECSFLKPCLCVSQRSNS
GLD-1 RNA inh: GLD-1-TGE RNA interaction inhibition (C. elegans) | purified GLD-1 + fluorescein TGE RNA, fluorescence polarization | inhibition, % at 5.96 µM | hit rate 0.44% among 320,000 | AID 2280;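 active means percent inhibition above a per-plate cutoff, the plate mean of test compounds plus 3 SD, cut at about 30% in these data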;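 further: 0% = DMSO wells with GLD-1 and probe and 100% = wells lacking GLD-1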
Target sequence (Q17339 whole entry, looked up): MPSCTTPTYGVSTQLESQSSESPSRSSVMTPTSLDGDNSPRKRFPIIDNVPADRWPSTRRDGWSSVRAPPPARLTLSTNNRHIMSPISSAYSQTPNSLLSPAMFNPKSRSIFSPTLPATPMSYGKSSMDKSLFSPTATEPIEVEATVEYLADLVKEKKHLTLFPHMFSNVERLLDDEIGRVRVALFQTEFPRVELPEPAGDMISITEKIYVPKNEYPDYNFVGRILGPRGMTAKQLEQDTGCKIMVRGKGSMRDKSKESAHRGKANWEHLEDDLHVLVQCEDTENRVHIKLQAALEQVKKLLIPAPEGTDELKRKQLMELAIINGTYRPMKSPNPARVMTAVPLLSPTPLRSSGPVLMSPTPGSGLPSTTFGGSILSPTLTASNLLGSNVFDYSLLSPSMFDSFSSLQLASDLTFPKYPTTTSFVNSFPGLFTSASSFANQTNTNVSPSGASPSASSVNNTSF
BCLXL inh: blocks human Bcl-xL binding to Bim BH3 peptide; hit rate 0.7% among 320,000; AID 2129; GST-Bcl-xL / FITC-Bim BH3 peptide fluorescence polarization; inhibition, % at 10.9 µM;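 active means inhibition above the mean of all tested compounds plus 3 SD, cutoff set per campaign, cut at about 30% in these data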;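 further: 0% = DMSO wells and 100% = unlabeled Bim-BH3 peptide competitor; inhibitors lower millipolarization by displacing the labeled peptide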
MEX-5 binding: C. elegans MEX-5 TCR-2 RNA binding activity; hit rate 0.38% among 300,000; activity score (negative = inhibition of binding), % at 10 µM; AID 1832; Q9XUB2; MEX-5/FITC-TCR2 RNA binding, fluorescence polarization; stronger effect = lower value;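 active means inhibition past about -25% in most replicates, and total fluorescence under double the plate's negative control median, limit read from the data; inconclusive means replicates evenly split on the limit, or fluorescence at least double controls; inactive means too little inhibition in most replicates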;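 further: 0% = DMSO and -100% = 5 µM competing unlabeled TCR2 RNA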
VIM-2 inh: inhibitors of Pseudomonas aeruginosa VIM-2 metallo-beta-lactamase | purified VIM-2, nitrocefin hydrolysis, epi-absorbance fluorescence | inhibition, % at 5.6 µM | hit rate 0.89% among 290,000 | AID 1527;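 active means inhibition above the mean of all tested compounds plus 3 SD, cutoff set per screening run, cut at about 7.5% in these data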;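 further: red hydrolysis product quenches plate fluorescence so inhibitors raise well fluorescence; 0% = enzyme with DMSO and 100% = DMSO without enzyme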
IMP-1 inhibitor: blocks Pseudomonas aeruginosa IMP-1 metallo-beta-lactamase | AID 1556 | hit rate 0.45% among 290,000 | purified IMP-1, nitrocefin hydrolysis, epi-absorbance fluorescence | inhibition, % at 5.6 µM;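 active means inhibition above the mean plus 3 SD of all compounds in the same screening run, cut at about 4.5% in these data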;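 further: 0% = IMP-1 with DMSO and 100% = DMSO wells lacking enzyme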
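System: Purified recombinant IMP-1 metallo-beta-lactamase enzyme | Measured by: Fluorescence quenching readout, ex 480/em 530 nm | Replication: Singlicate | Incubation: 15 min preincubation plus 25 min reaction at 25 °C | Evaluation: Percent inhibition from optical density relative to buffer-blank wells | Benchmarks: DMSO with and without IMP-1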
VIM-2 confirm: VIM-2 inhibition, confirmation assay; shares compounds with IMP-1 inhibitor; purified VIM-2 enzyme, nitrocefin absorbance; inhibition, % at 5.6 µM; hit rate 73% among 200; in the data active means inhibition above about 8%;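 further: 0% = enzyme with vehicle and 100% = no enzyme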
TEM-1 inh 2: blocks E. coli TEM-1 beta-lactamase, VIM-2 IMP-1 counter-screen; nitrocefin absorbance inhibition; AID 2184; shares compounds with IMP-1 inhibitor; hit rate 50% among 200; inhibition, % at 5.6 µM; in the data active means inhibition above about 0.66%
IMP-1 inh conf: confirmation of P. aeruginosa IMP-1 metallo-beta-lactamase inhibitors; shares compounds with IMP-1 inhibitor; purified IMP-1 enzyme, absorbance substrate hydrolysis; hit rate 60% among 200; inhibition, % at 5.6 µM; in the data active means inhibition above about 4.9%;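 further: 0% = enzyme with vehicle and 100% = vehicle without enzyme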
Starred values were filed as active, the others as inactive; ? = inconclusive; · = no result shown; + = active, no number. Most compounds without a hit are left out; they make up all but 2.2% or so of the library.

SMILES | EBV gp42 block | GLD-1 RNA inh | BCLXL inh | MEX-5 binding | VIM-2 inh | IMP-1 inhibitor | VIM-2 confirm | TEM-1 inh 2 | IMP-1 inh conf
CN(C)c1ccc(/C=N/N(CCO)C2=NS(=O)(=O)c3ccccc32)cc1 | · | 36* | + | 94 | 42* | 18* | 40* | 42* | 30*
Nc1ccc2nc3c(=O)n(CCc4ccccc4)c(=O)[nH]c3nc2c1 | 174* | 191* | 181* | -52* | 9.1* | 11* | 19* | 33* | 18*
COc1ccc(/C=C2\CCCc3c2nc2ccccc2c3C(=O)O)cc1OC | 105* | 120* | 145* | -73* | 16* | 17* | 23* | 39* | 19*
CCN(CC)c1ccc(/C=C2\C(=N)N3N=C(CC(=O)N4CCOCC4)SC3=NC2=O)cc1 | · | -159 | -82 | 2 | 11* | 6.4* | 9.3* | -1 | 3
O=C1c2cccc(OCc3ccc(F)cc3)c2CCN1Cc1ccc(F)cc1 | -4 | 0 | 4 | 0 | -2 | -2 | · | · | ·
O=C(CCc1nnc2ccc(NCc3ccco3)nn12)N1CCN(c2ccc(F)cc2)CC1 | · | 3 | 0 | 0 | -5 | -1 | · | · | ·
CCCCN(C)C1=CC2=CC(=C(C#N)C#N)CCC2CC1 (stereo not drawn) | -184 | 15 | 39* | ? | 30* | 43* | 53* | 79* | 50*
Cn1cc(/C=C(\C(=O)O)C(C(=O)O)=C2CCCCC2)c2ccccc21 | -2 | -3 | 1 | -3 | 9.5* | 11* | 13* | 0 | 10*
CCCCC1=CC2=C(c3ccco3)C(=O)C(C)(OC(=O)c3ccc(OC)cc3)C(=O)C2=CN1CCOC (stereo not drawn) | 13 | 16 | 18 | -5 | · | · | · | · | ·
N#CC(c1nc2ccccc2nc1N1CCCC1)S(=O)(=O)c1cccs1 (stereo not drawn) | 50 | 2 | 10 | -4 | 1 | -5 | · | · | ·
Cc1ccc(S(=O)(=O)N2[C@@H](c3ccc(Cl)cc3)C(C(=O)O)=CC[C@H]2c2ccc(Cl)cc2)cc1 | · | 7 | 16 | · | · | · | · | · | ·
O=C(CCN1C(=O)c2ccccc2S1(=O)=O)Nc1ccc(F)c(F)c1F | · | 2 | -6 | 3 | · | · | · | · | ·
COc1ccc(N(CC(=O)NC2CC3CCC2C3)S(=O)(=O)c2ccccc2)cc1Cl (stereo not drawn) | · | · | · | 0 | 0 | -1 | · | · | ·
O=C(O)c1ccccc1-c1ccc(/C=C/c2cc(C(F)(F)F)[nH]c(=O)n2)o1 | -15 | · | · | ? | 8.2* | 5.5* | 15* | 37* | 11*
Oc1ccc(Cn2ccnc2)c2cccnc12 | 0 | 0 | 5 | 1 | 10* | 26* | 21* | -3 | 44*
CCOc1ccc(NC(=O)c2c(NC(=O)CN3CCN(C)CC3)sc3c2CCC3)cc1 | · | 5 | 0 | -2 | 9.6* | 4.7* | 16* | -3 | 2
CC(C)(C)C1C=C(Sc2ccccc2)C(=O)O1 (stereo not drawn) | 6 | 1 | 1 | 0 | 8.8* | 51* | -1 | -3 | 15*
Cc1cc(=O)oc2cc(OCC(=O)NCCCN3CCOCC3)ccc12 | -8 | 9 | 7 | 0 | 3 | 0 | · | · | ·
O=C(NC1CC1)C1CCN(c2ncnc3c2sc2cccc(F)c23)CC1 | -7 | 4 | 1 | 1 | 14* | 5.1* | 28* | -6 | -1
CCc1cc2c(=O)n(Cc3ccco3)c(SCC(=O)NCC3CCCO3)nc2s1 (stereo not drawn) | · | 2 | 3 | -2 | 1 | -2 | · | · | ·
COc1ccccc1N1N=C(c2ccc([N+](=O)[O-])cc2)CC1c1ccccc1 (stereo not drawn) | · | -2 | 56* | 2 | 31* | 35* | 18* | 27* | 16*
S=c1[nH]nc(-c2ccc(Br)cc2)n1-c1ccc2c(c1)OCCO2 | 0 | 9 | -7 | 5 | 1 | -5 | · | · | ·
Nc1ccc2nc(CCc3ccccc3)[nH]c2c1 | -3 | 3 | 7 | 4 | -3 | -3 | · | · | ·
CC(C)Oc1ccc(C(=O)N2CCN(C(=O)c3ccco3)CC2)cc1 | · | -11 | -6 | 0 | -1 | 0 | · | · | ·
CC1=CC2=NC(=O)/C(=C/c3coc4ccc(Cl)cc4c3=O)C(=N)N2O1 | -36 | -30 | -30 | ? | 13* | 9.4* | 7.8* | -2 | 2
SMILES | EBV gp42 block | GLD-1 RNA inh | BCLXL inh | MEX-5 binding | VIM-2 inh | IMP-1 inhibitor | VIM-2 confirm | TEM-1 inh 2 | IMP-1 inh conf
Cc1cc(C)n(Cc2ccc(F)cc2)c(=O)c1C#N | -20 | 5 | 2 | -3 | 0 | -1 | · | · | ·
CS(=O)(=O)N(C(=O)NC(=O)NC12CC3CC(CC(C3)C1)C2)C1CCCCC1 | 8 | 9 | 5 | 0 | -2 | -1 | · | · | ·
CCNc1c2c3c(cccc3n(C)c1=O)C(=O)c1ccccc1-2 | -18 | 164* | + | ? | 22* | 23* | 60* | 69* | 41*
COc1ccc(N=Nc2nc3ccc(Br)cc3n2C)cc1 | 51* | 176* | + | -50* | 26* | 25* | -2 | -5 | -4
CN(C)c1ccc(C=C2C(=O)OC(C)(C(C)(C)C)OC2=O)cc1 (stereo not drawn) | -192 | -14 | -15 | -7 | -1 | -2 | · | · | ·
Cc1ccc(-c2c(C(=O)O)c3ccccc3[nH]c2=O)cc1 | · | -1 | 1 | -2 | 2 | -1 | · | · | ·
Cn1ccnc1SCC(=O)n1c2c(c3ccccc31)CCCC2 | 6 | 11 | -3 | 2 | 29* | 5.7* | 8.5* | -4 | -1
O=C(Cc1cccc2ccccc12)NN1C(=O)CSC1=S | -12 | 2 | -5 | -16 | -3 | 0 | · | · | ·
COc1ccc2nc(SCC(=O)N3CCCCCC3)c(C#N)cc2c1 | -17 | 4 | 5 | 5 | -2 | -4 | · | · | ·
c1ccc(Nc2ccccc2Nc2ccccn2)nc1 | -2 | 141* | 98* | 0 | 32* | 50* | 3 | 1.1* | 1
Nc1ccc2nc3c(=O)n(C4CCCCC4)c(=O)[nH]c3nc2c1 | 152* | + | + | ? | 21* | 24* | 23* | 30* | 16*
Nc1ccn(CC(=O)N[C@H](CO)Cc2c[nH]c3ccccc23)c(=O)n1 | · | -7 | -3 | · | · | · | · | · | ·
CCOC(=O)C1(Cc2cccc(OC)c2)CCN(Cc2cccn2-c2ccccn2)CC1 | 0 | -8 | -2 | 2 | -1 | -2 | · | · | ·
CN1CCS/C1=C/C=C1\SC(=S)N(CC(=O)O)C1=O | -310 | -239 | -149 | ? | 9.6* | 6.8* | 8 | -7 | 2
CCCc1cc(C(N)=S)ccn1 | 0 | 0 | 3 | 3 | 8 | 4.8* | 3 | -1 | 0
CCN(CC)C1=CC2=CC(=C(C#N)C#N)CCC2CC1 (stereo not drawn) | -62 | -173 | 52* | ? | 36* | 47* | 60* | 79* | 58*
